Measured values from PubChem BioAssay AID504533 (Broad Institute, 2011).
Where “and” joins values, the source holds several entries; their conditions need not be identical. Identical values can stand only once. Inconclusive results are not listed. Calls of active or inactive are those of the source.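 The calls were made as follows: active = compound whose fitted half-maximal viability-loss concentration is within ten times its top tested dose in every test run; inconclusive = test runs disagree, or a weak flat or poorly fitted curve; inactive = every test run inactive.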

Experiments:
[1] = cytotoxicity in HMLE_sh_eGFP control cells, dose response, counter-screen for breast cancer stem cell project, cell-based, luminescence, powder samples, set 5 (AID 504533); details: HMLE_sh_eGFP viability, CellTiter-Glo luminescence, 72 h
In short: (§1)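 Assay system: HMLE breast epithelial cells expressing shRNA against eGFP; amount: 2000 cells per well; times: compound exposure about 70–74 h at 37 °C, 5% CO2; dosing: 100 nL compound per well; controls: DMSO neutral control, 160 µM puromycin positive control; technique: CellTiter-Glo luminescence, reagent diluted 1:3 in PBS; medium: serum-free CSC medium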

[2] = test system: HMLE_sh_eGFP viability, CellTiter-Glo luminescence, 72 h; test: as above
In short: as §1

Cc1csc(NC(=O)c2ccc(CS(=O)(=O)c3ccccc3)o2)n1
activity change, negative = viability loss ([1]; at 19.5 µM (top of the series)): -13.3% (inactive)

Cc1cccc(OCc2ccc(C(=O)Nc3nc(C)cs3)o2)c1
AC50 [2]: 0.656 µM and 4.39 µM

Cc1coc(NC(=O)/C=C/c2ccc(C(C)C)cc2)n1
activity change, negative = viability loss ([1]; at 19.5 µM (top of the series)): -6.75% (inactive)

Cc1csc(NC(=O)c2ccc(CNc3ccccc3)o2)n1
AC50 [2]: 5.09 µM

O=C(Nc1nncs1)c1ccc(COc2ccccc2)o1
activity change, negative = viability loss ([1]; at 19.5 µM (top of the series)): 3.92% (inactive)

CC(C)c1ccc(/C=C/C(=O)N(C)C2=NCCS2)cc1
activity change, negative = viability loss ([1]; at 19.5 µM (top of the series)): 10.1% (inactive)

C/C(=C\C(=O)NC1=NCCS1)c1ccc(CC(C)C)cc1
activity change, negative = viability loss ([1]; at 19.5 µM (top of the series)): 17.8% (inactive)

Cc1cc(Br)ccc1OCC(=O)N/N=C/c1ccc[nH]1
activity change, negative = viability loss ([1]; at 19.5 µM (top of the series)): -25.7% (inactive)

Cc1ccc2cc(C(=O)NC3=NCCS3)n(C)c2c1
activity change, negative = viability loss ([1]; at 30 µM (top of the series)): -4.12% (inactive)

CC(C)Cc1ccc(/C=C/C(=O)NC2=NCCS2)cc1
AC50 [2]: 3.27 µM

COCc1ccc(C(=O)Nc2nc(C)cs2)o1
activity change, negative = viability loss ([1]; at 19.5 µM (top of the series)): 15.3% (inactive)

N#Cc1cnc(NC(=O)c2ccc(COc3ccccc3)o2)s1
activity change, negative = viability loss ([1]; at 19.5 µM (top of the series)): -1.72% (inactive)

C/C(=C\C(=O)NC1=NCCS1)c1ccc(C)cc1
activity change, negative = viability loss ([1]; at 19.5 µM (top of the series)): -3.46% (inactive)

Cc1csc(NC(=O)c2ccc(COc3ccccc3S(C)(=O)=O)o2)n1
activity change, negative = viability loss ([1]; at 19.5 µM (top of the series)): 2.08% (inactive)

Cc1csc(NC(=O)c2ccc(COCc3ccccc3)o2)n1
AC50 [2]: 19.6 µM

Cn1c(C(=O)NC2=NCCS2)cc2ccccc21
activity change, negative = viability loss ([1]; at 19.5 µM (top of the series)): -5.73% (inactive)

CCN(CC)C(=O)c1ccc(COc2ccccc2)o1
activity change, negative = viability loss ([1]; at 19.5 µM (top of the series)): 6.38% (inactive)

Cc1csc(NC(=O)c2ccc(COC(C)C)o2)n1
activity change, negative = viability loss ([1]; at 19.5 µM (top of the series)): -0.134% (inactive)

Cc1csc(NC(=O)c2ccc(COC(C)(C)C)o2)n1
activity change, negative = viability loss ([1]; at 19.5 µM (top of the series)): -4.37% (inactive)

CC(C)c1ccc(/C=C/C(=O)Nc2nc3ccccc3s2)cc1
activity change, negative = viability loss ([1]; at 19.5 µM (top of the series)): -0.373% (inactive)

Cc1cc(C)c(OCC(=O)N/N=C/c2ccc[nH]2)c(C)c1
activity change, negative = viability loss ([1]; at 19.5 µM (top of the series)): 1.17% (inactive)

CC(C)NC(=O)c1ccc(COc2ccccc2)o1
activity change, negative = viability loss ([1]; at 19.5 µM (top of the series)): -2.28% (inactive)

COc1cccc(OCc2ccc(C(=O)Nc3nc(C)cs3)o2)c1
AC50 [2]: 2.64 µM

Cc1csc(NC(=O)c2ccc(CCc3ccccc3)o2)n1
AC50 [2]: 9.08 µM

N#Cc1ccc(/C=C/C(=O)NC2=NCCS2)cc1
activity change, negative = viability loss ([1]; at 19.5 µM (top of the series)): -10.2% (inactive)

Cc1coc(NC(=O)c2ccc(COc3ccccc3)o2)n1
activity change, negative = viability loss ([1]; at 19.5 µM (top of the series)): 3.69% (inactive)
